Calls of active or inactive are those of the source. The calls are words filed in the database; no cut-off is given here.
Legend:
ACHN = assay: Anticancer activity against human ACHN cells assessed as cell growth level at 10 uM after 48 hrs by sulforhodamine B assay; format: functional
[1] = Anticancer activity against human OVCAR4 cells assessed as cell growth level at 10 uM after 48 hrs by sulforhodamine B assay; format: functional, OVCAR-4
[2] = Anticancer activity against human NCI-ADR-RES cells assessed as cell growth level at 10 uM after 48 hrs by sulforhodamine B assay; format: functional
[3] = Anticancer activity against human UACC62 cells assessed as cell growth level at 10 uM after 48 hrs by sulforhodamine B assay; format: functional, UACC-62
Malme-3M = assay: Anticancer activity against human MALME-3M cells assessed as cell growth level at 10 uM after 48 hrs by sulforhodamine B assay; format: functional
CAKI-1 = assay: Anticancer activity against human CAKI-1 cells assessed as cell growth level at 10 uM after 48 hrs by sulforhodamine B assay; format: functional
KM12 = assay: Anticancer activity against human KM12 cells assessed as cell growth level at 10 uM after 48 hrs by sulforhodamine B assay; format: functional
[4] = Anticancer activity against human HCT15 cells assessed as cell growth level at 10 uM after 48 hrs by sulforhodamine B assay; format: functional, HCT-15
NCI-H460 = assay: Anticancer activity against human NCI-H460 cells assessed as cell growth level at 10 uM after 48 hrs by sulforhodamine B assay; format: functional
MDA-MB-231 = assay: Anticancer activity against human MDA-MB-231 cells assessed as cell growth level at 10 uM after 48 hrs by sulforhodamine B assay; format: functional
786-0 = assay: Anticancer activity against human 786-0 cells assessed as cell growth level at 10 uM after 48 hrs by sulforhodamine B assay; format: functional
A549 = assay: Anticancer activity against human A549/ATCC cells assessed as cell growth level at 10 uM after 48 hrs by sulforhodamine B assay; format: functional
SW-620 = assay: Anticancer activity against human SW620 cells assessed as cell growth level at 10 uM after 48 hrs by sulforhodamine B assay; format: functional
NCI-H226 = assay: Anticancer activity against human NCI-H226 cells assessed as cell growth level at 10 uM after 48 hrs by sulforhodamine B assay; format: functional
[5] = target: Peroxisome proliferator-activated receptor gamma (Mus musculus) (UniProt P37238); assay: Transactivation of PPARgamma (mouse) expressed in 3T3-L1 cells incubated for 24 hrs by luciferase reporter gene assay relative to rosiglitazone
A498 = assay: Anticancer activity against human A498 cells assessed as cell growth level at 10 uM after 48 hrs by sulforhodamine B assay; format: functional
[6] = Anticancer activity against human UO31 cells assessed as cell growth level at 10 uM after 48 hrs by sulforhodamine B assay; format: functional, UO-31
MCF7 = assay: Anticancer activity against human MCF7 cells assessed as cell growth level at 10 uM after 48 hrs by sulforhodamine B assay; format: functional
[7] = Anticancer activity against human OVCAR3 cells assessed as cell growth level at 10 uM after 48 hrs by sulforhodamine B assay; format: functional, OVCAR-3
SNB-75 = assay: Anticancer activity against human SNB75 cells assessed as cell growth level at 10 uM after 48 hrs by sulforhodamine B assay; format: functional
SK-MEL-5 = assay: Anticancer activity against human SK-MEL-5 cells assessed as cell growth level at 10 uM after 48 hrs by sulforhodamine B assay; format: functional
[8] = Anticancer activity against human OVCAR8 cells assessed as cell growth level at 10 uM after 48 hrs by sulforhodamine B assay; format: functional, OVCAR-8
SR = assay: Anticancer activity against human SR cells assessed as cell growth level at 10 uM after 48 hrs by sulforhodamine B assay; format: functional
[9] = Anticancer activity against human BT549 cells assessed as cell growth level at 10 uM after 48 hrs by sulforhodamine B assay; format: functional, BT-549
M14 = assay: Anticancer activity against human M14 cells assessed as cell growth level at 10 uM after 48 hrs by sulforhodamine B assay; format: functional
[10] = Anticancer activity against human OVCAR5 cells assessed as cell growth level at 10 uM after 48 hrs by sulforhodamine B assay; format: functional, OVCAR-5
SF-268 = assay: Anticancer activity against human SF268 cells assessed as cell growth level at 10 uM after 48 hrs by sulforhodamine B assay; format: functional
[11] = Anticancer activity against human COLO205 cells assessed as cell growth level at 10 uM after 48 hrs by sulforhodamine B assay; format: functional, COLO 205
MDA-MB-435 = assay: Anticancer activity against human MDA-MB-435 cells assessed as cell growth level at 10 uM after 48 hrs by sulforhodamine B assay; format: functional
[12] = Anticancer activity against human SKOV3 cells assessed as cell growth level at 10 uM after 48 hrs by sulforhodamine B assay; format: functional, SK-OV-3
CCRF-CEM = assay: Anticancer activity against human CCRF-CEM cells assessed as cell growth level at 10 uM after 48 hrs by sulforhodamine B assay; format: functional
[13] = Anticancer activity against human HCC2998 cells assessed as cell growth level at 10 uM after 48 hrs by sulforhodamine B assay; format: functional, HCC 2998
NCI-H322M = assay: Anticancer activity against human NCI-H322M cells assessed as cell growth level at 10 uM after 48 hrs by sulforhodamine B assay; format: functional
Rattus norvegicus = assay: Antidiabetic activity in overnight fasted Wistar rat assessed as reduction in plasma glucose level at 30 mg/kg, po by oral glucose tolerance test; format: functional, organism-based; design: dose 30 mg/kg
In short: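 Normal Wistar rats were given a glucose load by the oral glucose tolerance method, and plasma glucose rise was followed after oral test dosing. Glibenclamide was the reference drug. Data are mean ± SEM of six observations versus control, analysed by one-way ANOVA with Dunnett test (p < 0.05, p < 0.01).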

[14] = Anticancer activity against human NCI60 cells assessed as cell growth level at 10 uM after 48 hrs by sulforhodamine B assay; format: functional
NCI-H23 = assay: Anticancer activity against human NCI-H23 cells assessed as cell growth level at 10 uM after 48 hrs by sulforhodamine B assay; format: functional
[15] = Anticancer activity against human Hs 578T cells assessed as cell growth level at 10 uM after 48 hrs by sulforhodamine B assay; format: functional
HT-29 = assay: Anticancer activity against human HT-29 cells assessed as cell growth level at 10 uM after 48 hrs by sulforhodamine B assay; format: functional
[16] = Anticancer activity against human SF295 cells assessed as cell growth level at 10 uM after 48 hrs by sulforhodamine B assay; format: functional, SF-295
[17] = Anticancer activity against human SF539 cells assessed as cell growth level at 10 uM after 48 hrs by sulforhodamine B assay; format: functional, SF-539
[18] = Anticancer activity against human HCT116 cells assessed as cell growth level at 10 uM after 48 hrs by sulforhodamine B assay; format: functional, HCT-116
[19] = Anticancer activity against human HOP92 cells assessed as cell growth level at 10 uM after 48 hrs by sulforhodamine B assay; format: functional, HOP-92
HL-60(TB) = assay: Anticancer activity against human HL-60(TB) cells assessed as cell growth level at 10 uM after 48 hrs by sulforhodamine B assay; format: functional
SK-MEL-28 = assay: Anticancer activity against human SK-MEL-28 cells assessed as cell growth level at 10 uM after 48 hrs by sulforhodamine B assay; format: functional

Peroxisome proliferator-activated receptor gamma (Mus musculus), sequence (P37238 whole entry, looked up): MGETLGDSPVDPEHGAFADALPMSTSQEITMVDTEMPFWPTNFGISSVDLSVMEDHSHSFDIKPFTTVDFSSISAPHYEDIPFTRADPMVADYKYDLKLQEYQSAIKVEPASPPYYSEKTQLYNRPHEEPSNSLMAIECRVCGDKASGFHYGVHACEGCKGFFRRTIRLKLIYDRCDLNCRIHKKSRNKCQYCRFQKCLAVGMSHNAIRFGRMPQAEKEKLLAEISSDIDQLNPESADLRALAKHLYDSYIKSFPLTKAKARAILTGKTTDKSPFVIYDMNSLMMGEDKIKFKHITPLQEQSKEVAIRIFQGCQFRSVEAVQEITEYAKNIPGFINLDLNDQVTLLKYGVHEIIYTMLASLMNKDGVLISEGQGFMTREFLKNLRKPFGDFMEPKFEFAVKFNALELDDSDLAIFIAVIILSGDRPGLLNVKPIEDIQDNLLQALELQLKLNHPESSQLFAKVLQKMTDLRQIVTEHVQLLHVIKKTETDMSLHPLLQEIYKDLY

COc1ccc(NC(=O)NS(=O)(=O)c2ccc(N3N=C(c4cccs4)CC3c3ccc(C)s3)cc2)cc1 (stereo not drawn)
Activity (ACHN): 93.16%
Activity [1]: 102.84%
Activity [2]: 103.44%
Activity [3]: 31%
Activity (Malme-3M): 31.15%
Activity (CAKI-1): 94.74%
Activity (KM12): 98.51%
Activity [4]: 102.46%
Activity (NCI-H460): 108.95%
Activity (MDA-MB-231): 113.39%
Activity (786-0): 100.87%
Activity (A549): 5.45%
Activity (SW-620): 107.16%
Activity (NCI-H226): 110.15%
Activity [5]: inactive
Activity (A498): 101.86%
Activity [6]: 87.18%
Activity (MCF7): 99.04%
Activity [7]: 106.38%
Activity (SNB-75): 99.87%
Activity (SK-MEL-5): 48.27%
Activity [8]: 106.9%
Activity (SR): 75.83%
Activity [9]: 116.23%
Activity (M14): 52.12%
Activity [10]: 113.48%
Activity (SF-268): 97.85%
Activity [11]: -63.47%
Activity (MDA-MB-435): 52.3%
Activity [12]: 82.55%
Activity (CCRF-CEM): 88.12%
Activity [13]: 111.31%
Activity (NCI-H322M): 102.37%
inhibition (Rattus norvegicus): Active
Activity [14]: 87.76%
Activity (NCI-H23): 97.55%
Activity [15]: 97.52%
Activity (HT-29): 119.52%
Activity [16]: 104.7%
Activity [17]: 104.31%
Activity [18]: 98.77%
Activity [19]: 87.06%
Activity (HL-60(TB)): 102.86%
Activity (SK-MEL-28): 48.3%

Cc1ccc(NC(=O)NS(=O)(=O)c2ccc(N3N=C(c4cccs4)CC3c3ccc(C)s3)cc2)cc1 (stereo not drawn)
Activity (ACHN): 96.6%
Activity [1]: 106.4%
Activity [2]: 102.87%
Activity [3]: 40.91%
Activity (Malme-3M): 40.64%
Activity (CAKI-1): 95.78%
Activity (KM12): 97.36%
Activity [4]: 99.31%
Activity (NCI-H460): 103.16%
Activity (MDA-MB-231): 116.79%
Activity (786-0): 103.79%
Activity (A549): 101.55%
Activity (SW-620): 106.34%
Activity (NCI-H226): 110.48%
Activity [5]: inactive
Activity (A498): 109%
Activity [6]: 85.69%
Activity (MCF7): 97.09%
Activity [7]: 98.17%
Activity (SNB-75): 93.74%
Activity (SK-MEL-5): 47.78%
Activity [8]: 99.82%
Activity (SR): 84.69%
Activity [9]: 74.25%
Activity (M14): 58.39%
Activity [10]: 114.78%
Activity (SF-268): 95.62%
Activity [11]: -54.62%
Activity (MDA-MB-435): 61.95%
Activity [12]: 78.27%
Activity (CCRF-CEM): 87.89%
Activity [13]: 108.61%
Activity (NCI-H322M): 103.57%
inhibition (Rattus norvegicus): Active
Activity [14]: 89.29%
Activity (NCI-H23): 98.53%
Activity [15]: 96.05%
Activity (HT-29): 127.85%
Activity [16]: 100.07%
Activity [17]: 98.31%
Activity [18]: 85.12%
Activity [19]: 84.91%
Activity (HL-60(TB)): 126.37%
Activity (SK-MEL-28): 47.8%

From ChEMBL document CHEMBL3351675, “Novel benzenesulfonylureas containing thiophenylpyrazoline moiety as potential antidiabetic and anticancer agents” (Bioorg Med Chem Lett, 2014)
